Measurements from ChEMBL document CHEMBL4138245, “Design and synthesis of novel quinacrine-[1,3]-thiazinan-4-one hybrids for their anti-breast cancer activity” (Eur J Med Chem, 2018).
Calls of active or inactive are those of the source. The calls are words filed in the database; no cut-off is given here.

Assays:
[1] = system: MCF7; experiment: Upregulation of Cyclin-E protein expression in human MCF7 cells at 2 uM after 12 to 24 hrs by Western blot method; format: functional, cell-based
[2] = Selectivity index, ratio of compound concentration for cell killing activity in human MCF10A cells to compound concentration for cell killing activity in human NCI-H1975 cells; format: toxicity, cell-based; conditions: MCF10A cells versus NCI-H1975 cells, read-out: Selectivity Index
[3] = Selectivity index, ratio of compound concentration for cell killing activity in human 184B5 cells to compound concentration for cell killing activity in human MDA-MB-231 cells; format: toxicity, cell-based; conditions: 184B5 cells versus MDA-MB-231 cells, read-out: Selectivity Index
[4] = Selectivity index, ratio of compound concentration for cell killing activity in human 184B5 cells to compound concentration for cell killing activity in human MCF7 cells; format: toxicity, cell-based; conditions: 184B5 cells versus MCF7 cells, read-out: Selectivity Index
[5] = system: MCF7; experiment: Cell cycle arrest in human MCF7 cells assessed as DNA content at 2 uM after 48 hrs by BrdU incorporation assay (reference value: 29.4%); format: functional
[6] = system: MDA-MB-231; experiment: Cell cycle arrest in human MDA-MB-231 cells assessed as accumulation at sub-G1 phase at 2 uM after 48 hrs by propidium iodide staining based flow cytometry; format: functional
Summary of the method: (§1)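 MCF7, MDA-MB231 and non-cancer 184B5 breast cells exposed to 2 μM for 48 h, then cell-cycle analysis by flow cytometry; duplicates, repeated three times.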

[7] = system: MCF7; experiment: Cell cycle arrest in human MCF7 cells assessed as DNA content at 2 uM after 6 hrs by BrdU incorporation assay (reference value: 31.6%); format: functional
[8] = target: T1, Serine/threonine-protein kinase Chk1 (Homo sapiens) (UniProt O14757); experiment: Induction of CHK1 phosphorylation at S298 residue in human MCF7 cells at 2 uM after 12 to 48 hrs by Western blot method; format: cell-based
T1 sequence (whole entry): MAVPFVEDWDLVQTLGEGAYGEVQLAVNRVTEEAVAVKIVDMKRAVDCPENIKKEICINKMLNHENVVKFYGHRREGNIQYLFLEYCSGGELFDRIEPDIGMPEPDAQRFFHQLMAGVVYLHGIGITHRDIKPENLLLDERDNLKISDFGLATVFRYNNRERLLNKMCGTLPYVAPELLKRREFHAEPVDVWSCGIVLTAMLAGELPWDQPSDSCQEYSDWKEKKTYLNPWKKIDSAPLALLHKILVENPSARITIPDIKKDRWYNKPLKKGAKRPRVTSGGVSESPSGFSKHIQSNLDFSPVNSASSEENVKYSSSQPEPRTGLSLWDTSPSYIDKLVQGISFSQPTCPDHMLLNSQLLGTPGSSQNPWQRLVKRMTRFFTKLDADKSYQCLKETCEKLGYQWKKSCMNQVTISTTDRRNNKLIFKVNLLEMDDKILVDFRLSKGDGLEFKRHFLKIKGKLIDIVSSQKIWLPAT

[9] = Selectivity index, ratio of compound concentration for cell killing activity in human MCF10A cells to compound concentration for cell killing activity in human MDA-MB-468 cells; format: toxicity, cell-based; conditions: MCF10A cells versus MDA-MB-468 cells, read-out: Selectivity Index
[10] = Selectivity index, ratio of compound concentration for cell killing activity in human 184B5 cells to compound concentration for cell killing activity in human BT20 cells; format: toxicity, cell-based; conditions: 184B5 cells versus BT20 cells, read-out: Selectivity Index
[11] = system: MDA-MB-231; experiment: Potency index, ratio of cisplatin IC50 to compound IC50 for antiproliferative activity against human MDA-MB-231 cells; format: functional
[12] = target: RAC-alpha serine/threonine-protein kinase (Homo sapiens) (UniProt P31749); experiment: Upregulation of AKT phosphorylation at Thr308 residue in human MCF7 cells at 2 uM after 24 to 48 hrs by Western blot method; format: cell-based
Sequence of RAC-alpha serine/threonine-protein kinase (Homo sapiens) (P31749 whole entry): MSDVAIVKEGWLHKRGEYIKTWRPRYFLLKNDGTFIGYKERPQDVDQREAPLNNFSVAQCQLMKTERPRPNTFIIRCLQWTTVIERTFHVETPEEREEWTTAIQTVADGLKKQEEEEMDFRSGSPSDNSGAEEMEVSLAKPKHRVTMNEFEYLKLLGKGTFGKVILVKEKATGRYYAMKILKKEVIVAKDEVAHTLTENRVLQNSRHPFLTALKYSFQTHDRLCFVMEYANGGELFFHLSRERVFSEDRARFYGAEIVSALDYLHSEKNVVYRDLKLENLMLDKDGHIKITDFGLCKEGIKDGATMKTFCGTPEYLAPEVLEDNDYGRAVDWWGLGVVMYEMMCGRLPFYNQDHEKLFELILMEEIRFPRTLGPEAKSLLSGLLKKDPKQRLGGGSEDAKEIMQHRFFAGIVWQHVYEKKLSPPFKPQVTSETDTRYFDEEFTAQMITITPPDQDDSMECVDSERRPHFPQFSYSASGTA
Summary of the method: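 MCF7 cells were treated with the compound, collected and PBS-washed, then lysed on ice (Triton X-100/Tris pH 7.4 buffer with PMSF and protease inhibitors). Lysates were BCA-quantified, and 30–40 µg protein was resolved on 8% or 10% SDS-PAGE. Proteins were semi-dry transferred to PVDF, milk-blocked and probed with primary antibody overnight at 4 °C, then detected by ECL. Blots are representative of three independent experiments.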

[13] = system: BT-20; experiment: Antiproliferative activity against human BT20 cells assessed as compound concentration required to show complete inhibition of cell viability up to 96 hrs by SRB assay; format: functional
[14] = Selectivity index, ratio of compound concentration for cell killing activity in human 184B5 cells to compound concentration for cell killing activity in human CAMA1 cells; format: toxicity, cell-based; conditions: 184B5 cells versus CAMA1 cells, read-out: Selectivity Index
[15] = Selectivity index, ratio of compound concentration for cell killing activity in human MCF10A cells to compound concentration for cell killing activity in human A549 cells; format: toxicity, cell-based; conditions: MCF10A cells versus A549 cells, read-out: Selectivity Index
[16] = system: 184B5; experiment: Antiproliferative activity against human 184B5 cells assessed as compound concentration required to show complete inhibition of cell viability up to 96 hrs by SRB assay; format: cell-based; conditions: 184b5, 96 h
[17] = system: LNCaP; experiment: Antiproliferative activity against human LNCAP cells assessed as compound concentration required to show complete inhibition of cell viability up to 96 hrs by SRB assay; format: functional
[18] = system: MCF7; experiment: Potency index, ratio of cisplatin IC50 to compound IC50 for antiproliferative activity against human MCF7 cells; format: functional
[19] = system: MCF7; experiment: Cell cycle arrest in human MCF7 cells assessed as accumulation at S phase at 2 uM after 48 hrs by propidium iodide staining based flow cytometry; format: functional; summary of the method: as §1
[20] = system: SK-BR-3; experiment: Antiproliferative activity against human SK-BR-3 cells assessed as compound concentration required to show complete inhibition of cell viability up to 96 hrs by SRB assay; format: functional
[21] = Selectivity index, ratio of compound concentration for cell killing activity in human 184B5 cells to compound concentration for cell killing activity in human A549 cells; format: toxicity, cell-based; conditions: 184B5 cells versus A549 cells, read-out: Selectivity Index
[22] = Selectivity index, ratio of compound concentration for cell killing activity in human 184B5 cells to compound concentration for cell killing activity in human SK-BR-3 cells; format: toxicity, cell-based; conditions: 184B5 cells versus SK-BR-3 cells, read-out: Selectivity Index
[23] = system: MDA-MB-468; experiment: Antiproliferative activity against human MDA-MB-468 cells assessed as compound concentration required to show complete inhibition of cell viability up to 96 hrs by SRB assay; format: functional
[24] = target: Serine/threonine-protein kinase mTOR (Homo sapiens) (UniProt P42345); experiment: Inhibition of mTOR phosphorylation at S2448 residue in human MCF7 cells at 2 uM after 6 hrs by Western blot method; format: cell-based
[25] = system: PC-3; experiment: Antiproliferative activity against human PC3 cells assessed as compound concentration required to show complete inhibition of cell viability up to 96 hrs by SRB assay; format: functional

In the case of `COc1ccc2nc3cc(Cl)ccc3c(NCCCN3C(=O)CCSC3c3cccs3)c2c1` (stereo not given), the Activity [1] is reported as “Active”, the selectivity ratio [2] is reported as 3 to 6 and the selectivity ratio [3] is reported as 3 to 6. The selectivity ratio [4] was 3 to 6, the Activity [5] was 0.9% and the Activity [6] was “Active”. For the same molecule, the Activity [7] was 3.7%, the Activity [8] was “inactive” and the selectivity ratio [9] was 3 to 6. For the same molecule, the selectivity ratio [10] was 3 to 6, the “Ratio IC50” value [11] was 8.4 and the Activity [12] was “Active”. It also gave an Activity [13] of 1 µM, a selectivity ratio [14] of 3 to 6 and a selectivity ratio [15] of 3 to 6. The Activity [16] was 6 µM, the Activity [17] was 2 µM and the “Ratio IC50” value [18] was 37.3. For the same molecule, the Activity [19] was “Active”, the Activity [20] was 2 µM and the selectivity ratio [21] was 3 to 6. For the same molecule, the selectivity ratio [22] was 3 to 6, the Activity [23] was 2 µM and the inhibition [24] was “Active”. For the same molecule, the Activity [25] was 2 µM.
